We go through 73 sequences from the array DNA melting data of Ke et al. (doi:10.1101/2024.01.08.574731).

A short description of series [1]: folding enthalpy; higher = less favourable; fluorescence melt of hairpins on a sequencing array, two-state fit. The following applies: sodium 0.088 M. A digest of the protocol:
(§1)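 Two-state fits, bootstrapped, provided melting temperature and folding enthalpy from Cy3 fluorescence normalised to pre-quench Cy3 and to control constructs. Library hairpins with annealed Cy3 and quencher oligos were imaged on a sequenced MiSeq flow cell in 50 mM Na-HEPES pH 8.0, 25 mM NaCl, at 2.5 °C intervals up to 60 °C. Four replicates were combined with inverse-variance weighting. A 9.35 °C upward shift was applied to fitted temperatures to match UV melts.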

Series [2] is described as follows: melting temperature; fluorescence melt of hairpins on a sequencing array, two-state fit, raised by 9.35 °C to match UV melts. The following applies: sodium 0.088 M. The essentials:
as §1

As for GCTATGCGAAAGCCTGGC ((.(.((....)).).)), the folding enthalpy in series [1] is -18.8 kcal/mol. The Tm in series [2] amounted to 36.9 °C.
The matching figures for GCTATGCGAAAGCTGAGC (((..((....))..))): -21.9 kcal/mol and 47.4 °C.
The matching figures for GCTATTCGAAAGAAAAGC (((.(((....))).))): -27.9 kcal/mol and 39.1 °C.
For GCTATTGGAAACAATAGC (((((((....))))))), in that order: -47.7 kcal/mol and 56 °C.
On to GCTATTGGAAACAGTAGC ((((.((....)).)))), for which the folding enthalpy in series [1] is -30 kcal/mol. Also, the Tm in series [2] was 42.9 °C.
For GCTCAAACGAAAGTTAGC (((..(((....)))))), in that order: -22.6 kcal/mol and 29.4 °C.
With GCTCAACGAAAGTTAAGC (((.(((....))).))), in series [1], the folding enthalpy is -26.4 kcal/mol. In series [2], the Tm came to 42 °C.
The matching figures for GCTCAAGAAATTGAGC ((((((....)))))): -34.1 kcal/mol and 55.3 °C.
The matching figures for GCTCAAGGAAACTCGAGC ((((.((....)).)))): -30.5 kcal/mol and 38.3 °C.
The matching figures for GCTCAATCGAAAGATAGC (((..(((....)))))): -11.6 kcal/mol and 31.9 °C.
Consider GCTCACCCGAAAGGGAGC (((..(((....)))))), for which the folding enthalpy in series [1] was -19.4 kcal/mol. Moreover, in series [2], the Tm came out at 50.2 °C.
For GCTCACCGAAAGGTAAGC (((.(((....))).))), in that order: -29.1 kcal/mol and 48.6 °C.
The matching figures for GCTCACGAAAGTGACAGC ((((((....)))..))): -14.8 kcal/mol and 43.2 °C.
For GCTCACGAAAGTGTCAGC ((((((....)))..))), in that order: -17.4 kcal/mol and 37.4 °C.
GCTCACGAAAGTGTGAGC ((((((....)))..))): the folding enthalpy in series [1] was -34 kcal/mol. Also, the Tm in series [2] was determined as 55.8 °C.
For the sequence GCTCACGCGAAAGCGAGC (((..(((....)))))), the folding enthalpy in series [1] is -15.1 kcal/mol. In addition, the Tm in series [2] worked out at 47.8 °C.
For GCTCACGGAAACGCGAGC ((((.((....)).)))), the folding enthalpy in series [1] is -51.9 kcal/mol. Also, the Tm in series [2] came out at 53.4 °C.
Take GCTCACTCGAAAGAGAGC (((..(((....)))))): the folding enthalpy in series [1] is -25.1 kcal/mol. For the same sequence, the Tm in series [2] was found to be 41.6 °C.
For GCTCAGCGAAAGCGAAGC (((..((....))..))), in that order: -18.5 kcal/mol and 43.3 °C.
For GCTCAGCGAAAGCGGGGC ((.(.((....)).).)), in that order: -25.5 kcal/mol and 59.9 °C.
For GCTCAGCGAAAGCGTAGC (((..((....))..))), in that order: -18.1 kcal/mol and 49.7 °C.
Consider GCTCAGCGAAAGCTAAGC (((.(((....))).))), for which the folding enthalpy in series [1] is -40.3 kcal/mol. In addition, the Tm in series [2] was found to be 46.7 °C.
The matching figures for GCTCAGCGAAAGCTACGC ((..(((....)))..)): -11.4 kcal/mol and 35 °C.
For GCTCAGCGAAAGCTATGC ((..(((....)))..)), in that order: -12.6 kcal/mol and 36.4 °C.
For GCTCAGGGAAACCCGAGC ((((.((....)).)))), in that order: -35.8 kcal/mol and 51.3 °C.
With GCTCAGGGAAACTTGGGC ((.((.(....).)).)), the folding enthalpy in series [1] is -20.6 kcal/mol. Further, in series [2], the Tm was 35.3 °C.
As to GCTCAGTCGAAAGACAGC (((..(((....)))))), the folding enthalpy in series [1] was -15.3 kcal/mol. Also, the Tm in series [2] was 37.3 °C.
The matching figures for GCTCATCGAAAGATAAGC (((.(((....))).))): -23.8 kcal/mol and 39.6 °C.
For GCTCATGCGAAAGCAAGC (((..(((....)))))), in that order: -10.8 kcal/mol and 35 °C.
With GCTCATGGAAACATAAGC (((.(((....))).))), the folding enthalpy in series [1] is -18.2 kcal/mol. For the same sequence, the Tm in series [2] amounted to 32 °C.
The matching figures for GCTCCAGGAAACTGGAAC (.(((((....))))).): -18.7 kcal/mol and 38.3 °C.
The matching figures for GCTCCCCGAAAGGGAAGC (((.(((....))).))): -34 kcal/mol and 56.5 °C.
The matching figures for GCTCCCCGAAAGGGTAGC (((.(((....))).))): -21.7 kcal/mol and 54 °C.
Take GCTCCCGAAAGGGCAGC ((((((....))).))): the folding enthalpy in series [1] is -30.2 kcal/mol. In addition, in series [2], the Tm stood at 55.2 °C.
For GCTCCCGAAAGGGGCAGC ((((((....)))..))), in that order: -12.5 kcal/mol and 49.8 °C.
The matching figures for GCTCCCGAAAGGGGGAGC ((((((....)))..))): -23.8 kcal/mol and 64.5 °C.
The matching figures for GCTCCCGAAAGGGTAGC ((((((....))).))): -32.2 kcal/mol and 54.4 °C.
As to GCTCCCGAAAGGGTCAGC ((((((....)))..))), in series [1], the folding enthalpy is -13.5 kcal/mol. Moreover, the Tm in series [2] was determined as 41 °C.
With GCTCCCTCGAAAGAGAGC (((..(((....)))))), the folding enthalpy in series [1] is -19.5 kcal/mol. Moreover, in series [2], the Tm amounted to 35.6 °C.
The matching figures for GCTCCGCGAAAGCAGAGC ((((.((....)).)))): -31.6 kcal/mol and 64 °C.
The matching figures for GCTCCGCGAAAGCAGTGC ((.(.((....)).).)): -12.5 kcal/mol and 41.4 °C.
For GCTCCGCGAAAGCCGAGC ((((.((....)).)))), in that order: -34.5 kcal/mol and 58.4 °C.
GCTCCGCGAAAGCGCCGC ((..(((....)))..)): the folding enthalpy in series [1] is -6.58 kcal/mol. For the same sequence, in series [2], the Tm came out at 28.9 °C.
For the sequence GCTCCGCGAAAGCGCGGC ((..(((....)))..)), the folding enthalpy in series [1] was -11.9 kcal/mol. For the same sequence, in series [2], the Tm amounted to 44.8 °C.
For GCTCCGCGAAAGCTAAGC (((..((....))..))), in that order: -9.02 kcal/mol and 30.7 °C.
The matching figures for GCTCCGGGAAACCGGAAC (.(((((....))))).): -12.4 kcal/mol and 43.2 °C.
Take GCTCCTCGAAAGAGTAGC (((.(((....))).))): in series [1], the folding enthalpy is -32.1 kcal/mol. In series [2], the Tm stood at 45.5 °C.
The matching figures for GCTCCTGGAAACAGGAAC (.(((((....))))).): -19.3 kcal/mol and 36.6 °C.
The matching figures for GCTCGAGGAAACCCGAGC (((((.(....).))))): -30.9 kcal/mol and 54.3 °C.
Regarding GCTCGAGGAAACTCGAAC (.(((((....))))).), the folding enthalpy in series [1] was -18.1 kcal/mol. Further, the Tm in series [2] came to 40.9 °C.
The matching figures for GCTCGCCGAAAGGCCAGC (((.(((....))).))): -18.1 kcal/mol and 50.5 °C.
The matching figures for GCTCGCGAAAGCGCTAGC ((((((....)))..))): -11.9 kcal/mol and 42.6 °C.
The matching figures for GCTCGGCGAAAGCAAAGC (((..((....))..))): -16.4 kcal/mol and 37.8 °C.
Consider GCTCGGCGAAAGCAGTGC ((.(.((....)).).)), for which the folding enthalpy in series [1] was -11.7 kcal/mol. The Tm in series [2] came to 60.6 °C.
The matching figures for GCTCGGCGAAAGCCAAGC (((.(((....))).))): -35.8 kcal/mol and 52.4 °C.
The matching figures for GCTCGGCGAAAGCCTAGC (((.(((....))).))): -40.8 kcal/mol and 52.8 °C.
The matching figures for GCTCGGCGAAAGCCTGGC ((..(((....)))..)): -12.7 kcal/mol and 53.8 °C.
As to GCTCGGGGAAACCCAAGC (((.(((....))).))), the folding enthalpy in series [1] was -17.8 kcal/mol. The Tm in series [2] was 45.3 °C.
The matching figures for GCTCGGGGAAACCCGGGC ((.((((....)))).)): -34.6 kcal/mol and 59.2 °C.
The matching figures for GCTCGGGGAAACCTGGGC ((.(.((....)).).)): -18.5 kcal/mol and 45.9 °C.
For the sequence GCTCGTACGAAAGTAAGC (((..(((....)))))), in series [1], the folding enthalpy is -4.48 kcal/mol. Moreover, the Tm in series [2] is 39.3 °C.
For GCTCGTCGAAAGACCAGC (((.(((....))).))), in that order: -15.2 kcal/mol and 45.1 °C.
Take GCTCGTGGAAACACGAAC (.(((((....))))).): the folding enthalpy in series [1] was -14.6 kcal/mol. Moreover, the Tm in series [2] was found to be 45.2 °C.
For GCTCTAACGAAAGTTAGC (((..(((....)))))), in that order: -13.7 kcal/mol and 33.8 °C.
The matching figures for GCTCTAGGAAACCAGAGC (((((.(....).))))): -31.4 kcal/mol and 44 °C.
For GCTCTAGGAAACTGGAGC ((((.((....)).)))), in that order: -35.8 kcal/mol and 49.6 °C.
In the case of GCTCTCCGAAAGGAAGC (((.(((....)))))), the folding enthalpy in series [1] was -25.8 kcal/mol. Further, the Tm in series [2] came to 47.8 °C.
The matching figures for GCTCTCGAAAGAGAAAGC ((((((....)))..))): -22.6 kcal/mol and 40 °C.
The matching figures for GCTCTCGAAAGAGCAAGC ((((((....)))..))): -12.2 kcal/mol and 42.9 °C.
Turning to GCTCTCGAAAGAGGAAGC ((((((....)))..))), the folding enthalpy in series [1] is -18.8 kcal/mol. For the same sequence, in series [2], the Tm came to 38.4 °C.
The matching figures for GCTCTCGGAAACGAGAAC (.(((((....))))).): -16 kcal/mol and 41.8 °C.
The matching figures for GCTCTCGGAAACGAGGGC ((.((((....)))).)): -40 kcal/mol and 58.7 °C.
For GCTCTCTCGAAAGAGAGC (((..(((....)))))), in that order: -26.9 kcal/mol and 60.3 °C.
